The test system of data set [1] is Streptococcus pyogenes. Nature of the data set: Growth inhibition of Streptococcus pyogenes UMAA2616 at 50 uM relative to control. It is filed as organism-based. The note with it: in vitro. The procedure, abridged:
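Diluted 1:1000 into THY containing compound at 50 μM in 0.1% DMSO and grown in triplicate at 37 °C to OD600 ≈ 1.0. Growth given as OD600 test/DMSO control; mean of at least three experiments ± SD.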

Data set [2] is described as follows: Kinetic solubility of the compound in aqueous Todd Hewitt bacterial media at 0.87 to 99 uM by UV/Vis spectrophotometry. The data set is classed as physicochemical. The note with it: read-out: Kinetic_solubility. The method in brief:
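10 mM DMSO stocks serially diluted in DMSO, then added 1:100 to Todd-Hewitt broth at 37 °C, giving final 0.87–99 μM. Plate shaken, incubated 5 min at 37 °C, and OD600 read (n = 3). Solubility taken as the midpoint between the first concentration with OD600 ≥ 0.005 AU above background and the preceding concentration, ± half the interval.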

In data set [3] the test system is Liver. The data set is described as follows: (§1) Half life in mouse liver microsomes at 0.5 to 1 uM by LC-MS/MS analysis. The data set is classed as ADME, Microsome. The note with it: microsomes, 1 µM. A general note: Liver microsomes are a subcellular fraction often used to study metabolism.
Data set [4] in a line: Kinetic solubility of the compound in phosphate-buffered saline at 0.87 to 99 uM by UV/Vis spectrophotometry. It is filed as physicochemical. The method in brief: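 10 mM DMSO stocks serially diluted in DMSO, then added 1:100 to PBS at 37 °C, giving final 0.87–99 μM. Plate shaken, incubated 5 min at 37 °C, and OD600 read (n = 3). Solubility taken as the midpoint between the first concentration with OD600 ≥ 0.005 AU above background and the preceding concentration, ± half the interval.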

Data set [5] in a line: as §1. It is filed as ADME, Microsome. To be noted: liver microsomes.
In data set [6] the target is T1, Streptokinase (Streptococcus pyogenes) (UniProt P96471).
T1 sequence (whole entry): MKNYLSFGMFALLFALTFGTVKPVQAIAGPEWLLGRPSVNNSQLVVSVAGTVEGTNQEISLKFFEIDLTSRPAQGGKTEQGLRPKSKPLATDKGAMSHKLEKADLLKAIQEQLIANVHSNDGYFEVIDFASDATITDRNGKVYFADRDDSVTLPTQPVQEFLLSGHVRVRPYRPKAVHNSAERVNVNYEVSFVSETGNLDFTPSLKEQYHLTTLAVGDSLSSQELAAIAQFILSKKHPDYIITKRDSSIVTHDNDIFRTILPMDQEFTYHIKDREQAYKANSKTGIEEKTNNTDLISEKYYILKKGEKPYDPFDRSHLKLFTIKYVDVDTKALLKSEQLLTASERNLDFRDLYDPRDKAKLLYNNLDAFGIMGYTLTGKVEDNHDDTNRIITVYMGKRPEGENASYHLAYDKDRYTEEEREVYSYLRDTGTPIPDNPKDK
Nature of the data set: Inhibition of Streptococcus pyogenes UMAA2616 streptokinase assessed as cleavage of S-2403 to colored product p-nitroaniline at 50 uM after 2 hrs relative to control. The procedure, abridged: (§2)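 UMAA2616 grown in THY (0.1% DMSO, compound at 5 or 50 μM) at 37 °C to OD600 ≈ 1.0, then centrifuged. Supernatant mixed with PBS, human plasma and S-2403 plasmin substrate and incubated 2 h at 37 °C; A405 read. Activity came from a DMSO-culture standard curve, was corrected for growth by OD600 and expressed as test/control. Mean of at least three experiments ± SD.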

In data set [7] the target is T1, Streptokinase (Streptococcus pyogenes). The data set is described as follows: Inhibition of Streptococcus pyogenes UMAA2616 streptokinase assessed as cleavage of S-2403 to colored product p-nitroaniline at 5 uM after 2 hrs relative to control. The procedure, abridged: as §2
The target of data set [8] is T2, Streptokinase (Streptococcus pyogenes, UniProt P96471).
T2 sequence (P96471 whole entry): T1 sequence (whole entry)

Data set [9] relates to Liver. Nature of the data set: Metabolic stability in mouse liver microsomes assessed as oxidation of compound. It is filed as ADME, Microsome.

Converted amounts (≈) assume the structure as drawn.

As for `C=CCn1c(SCC)nc2c(c1=O)C(C)(C)Cc1cc(OCCc3ccccc3)ccc1-2`, in data set [1], the T/C worked out at 1.01.

Consider `C=CCn1c(SCC(=O)OCC)nc2c(c1=O)C(C)(C)Cc1ccccc1-2`, for which the T/C in data set [1] turned out to be 1.01. Same read-out and setting: the same measure for `C=CCn1c(SCc2ccc(OC)cc2)nc2c(c1=O)C1(CCCCC1)Cc1ccccc1-2`: 1.05. In the case of `C=CCn1c(SCCOC)nc2c(c1=O)C(C)(C)Cc1ccccc1-2`, in [2], the solubility kinetic was 22.5 µM (≈ 8.02 µg/mL). This molecule registered a t1/2 in data set [3] of 1.7 min. The matching figures for `C=CCn1c(SC)nc2c(c1=O)C1(CCCCC1)Cc1ccccc1-2`: 22 µM (≈ 7.76 µg/mL) and 13.5 min. With `C=CCn1c(SCCOC)nc2c(c1=O)C(C)(C)Cc1cc(C(=O)NCCc3c[nH]cn3)ccc1-2`, the T/C in [1] is 0.99. On the same count and under the same terms, the same measure for `C=CCn1c(NCC)nc2c(c1=O)C(C)(C)Cc1cc(CC(=O)OCC)ccc1-2`: 1.02. As to `C=CCn1c(SCC#N)nc2c(c1=O)C(C)(C)Cc1ccccc1-2`, the solubility kinetic stood at 34.5 µM (≈ 11.6 µg/mL) in [2] and 3 µM (≈ 1.01 µg/mL) in data set [4]. Besides, the t1/2 in [3] was found to be 20.6 min. This molecule had a T/C in data set [1] of 1. For the molecule `C=CCn1c(SCCN(C)C)nc2c(c1=O)C1(CCCCC1)Cc1ccccc1-2`, in [1], the T/C is recorded as 0.88. On the same count and under the same terms, the same measure for `C=CCn1c(SCCOC)nc2c(c1=O)C(C)(C)Cc1cc(C(=O)O)ccc1-2`: 0.86.

In [3], `CCn1c(SCCOC)nc2c(c1=O)C(C)(C)Cc1ccccc1-2` registered a t1/2 of 0.8 min. The same molecule yielded a T/C in data set [1] of 0.39. What is called half-life is the time in which the quantity being followed falls by half. Consider `COCCSc1nc2c(c(=O)n1CCc1ccc(OC)cc1)C(C)(C)Cc1ccccc1-2`, for which the half-life in data set [5] was 9.4 min. The T/C in [1] was determined as 0.97; in data set [6], 0.61; in data set [7], 0.71. Turning to `C=CCn1c(SCC)nc2c(c1=O)C(C)(C)Cc1ccc(OCCOC)cc1-2`, the T/C in [1] is 1.02. Same read-out and setting: the same measure for `C=CCn1c(SCc2ccccn2)nc2c(c1=O)C(C)(C)Cc1ccccc1-2`: 1.05. `C=CCn1c(SCC(N)=O)nc2c(c1=O)C(C)(C)Cc1ccccc1-2` had a t1/2 in [3] of less than 2 min. For the same molecule, the T/C in data set [1] was 1. Consider `C=CCn1c(SCc2ccc(NC(C)=O)cc2)nc2c(c1=O)C1(CCCCC1)Cc1ccccc1-2`, for which, in data set [1], the T/C stood at 0.96. On to `C=CCn1c(NCC)nc2c(c1=O)C(C)(C)Cc1ccccc1-2`, for which, in data set [3], the t1/2 is on record as 1.1 min. The T/C in [1] was 0.06. For the molecule `C=CCn1c(SCc2ccccc2)nc2c(c1=O)C(C)(C)Cc1ccccc1-2`, the solubility kinetic in data set [2] came out at 9 µM (≈ 3.5 µg/mL). In [1], `C=CCn1c(SCCO)nc2c(c1=O)C(C)(C)Cc1ccccc1-2` displayed a T/C of 0.06. For the molecule `C=CCn1c(OCC)nc2c(c1=O)C1(CCCCC1)Cc1ccccc1-2`, the solubility kinetic in [2] stood at 14.5 µM (≈ 5.08 µg/mL). Further, the T/C in data set [1] is listed as 1.02. Take `CCSc1nc2c(c(=O)n1CC(F)(F)F)C(C)(C)Cc1ccc(OC)cc1-2`: in [5], the half-life stood at 3 min. Further, the T/C in data set [1] is reported as 1.01. As to `C=CCn1c(SCC)nc2c(c1=O)C(C)(C)Cc1cc(OCCOC)ccc1-2`, in data set [1], the T/C is reported as 0.85.

Molecule `C=CCn1c(SCC)nc2c(c1=O)C(C)(C)Cc1cc(OCCCCCCC)ccc1-2` came in with a T/C in data set [1] of 1.05. For orientation: IC50 means the concentration that gives 50% inhibition. A low value points to greater potency in that assay. Consider `C=CCn1c(SCCCC)nc2c(c1=O)C1(CCCCC1)Cc1ccccc1-2` [CCG-2979], for which the solubility kinetic in data set [2] amounted to 9 µM (≈ 3.55 µg/mL); in data set [4], 2 µM (≈ 0.789 µg/mL). The t1/2 in data set [3] amounted to 37.2 min. The T/C in data set [1] stood at 0.95. Moreover, the IC50 in [8] was greater than 50 µM.

Take `C=CCn1c(SCC)nc2c(c1=O)C(C)(C)Cc1cc(OCCCC)ccc1-2`: the T/C in data set [1] is 0.87. Same read-out and setting: then `C=CCn1c(SCCOC)nc2c(c1=O)C(C)(C)Cc1cc(C(=O)NCc3ccccc3)ccc1-2`, with 1.07.

Turning to `C=CCn1c(NCC)nc2c(c1=O)C1(CCCCC1)Cc1ccccc1-2`, the solubility kinetic in data set [2] came to 9 µM (≈ 3.15 µg/mL). In data set [1], this molecule came in with a T/C of 0.32.

For `C=CCn1c(SCc2ccccc2)nc2c(c1=O)C1(CCCCC1)Cc1ccccc1-2` [CCG-102487], the solubility kinetic in data set [2] turned out to be 9 µM (≈ 3.86 µg/mL). In [3], this molecule gave a t1/2 of 0.6 min. This molecule yielded a T/C in data set [1] of 0.96. Also, the IC50 in [8] is greater than 50 µM.

Consider `CCn1c(SCc2ccccc2)nc2c(c1=O)C1(CCCC1)Cc1ccccc1-2`, for which the T/C in [1] was 1.07. Consider `C=CCn1c(SCCOC)nc2c(c1=O)C1(CCCCC1)Cc1ccccc1-2`, for which, in [2], the solubility kinetic is 9 µM (≈ 3.57 µg/mL). Besides, the Stability entry in data set [9] is “Stable”. The t1/2 in data set [3] stood at 6.4 min. Moreover, the T/C in [1] is on record as 0.99. As for `C=CCn1c(OCC)nc2c(c1=O)C(C)(C)Cc1ccccc1-2`, the t1/2 in data set [3] came to 0.9 min. Besides, the T/C in data set [1] was 0.5.

The values are drawn from ChEMBL document CHEMBL2346625 (Bioorg Med Chem, 2013).
